Among the data in ChEMBL document CHEMBL1687899, “Structure-activity relationships in nucleotide oligomerization domain 1 (Nod1) agonistic γ-glutamyldiaminopimelic acid derivatives” (J Med Chem, 2011) are EC50 values, retold here.

pEC50: −log10 of the molar value.

This assay has as its target T1, Nucleotide-binding oligomerization domain-containing protein 1 (Homo sapiens, UniProt Q9Y239).
T1 sequence (Q9Y239 whole entry): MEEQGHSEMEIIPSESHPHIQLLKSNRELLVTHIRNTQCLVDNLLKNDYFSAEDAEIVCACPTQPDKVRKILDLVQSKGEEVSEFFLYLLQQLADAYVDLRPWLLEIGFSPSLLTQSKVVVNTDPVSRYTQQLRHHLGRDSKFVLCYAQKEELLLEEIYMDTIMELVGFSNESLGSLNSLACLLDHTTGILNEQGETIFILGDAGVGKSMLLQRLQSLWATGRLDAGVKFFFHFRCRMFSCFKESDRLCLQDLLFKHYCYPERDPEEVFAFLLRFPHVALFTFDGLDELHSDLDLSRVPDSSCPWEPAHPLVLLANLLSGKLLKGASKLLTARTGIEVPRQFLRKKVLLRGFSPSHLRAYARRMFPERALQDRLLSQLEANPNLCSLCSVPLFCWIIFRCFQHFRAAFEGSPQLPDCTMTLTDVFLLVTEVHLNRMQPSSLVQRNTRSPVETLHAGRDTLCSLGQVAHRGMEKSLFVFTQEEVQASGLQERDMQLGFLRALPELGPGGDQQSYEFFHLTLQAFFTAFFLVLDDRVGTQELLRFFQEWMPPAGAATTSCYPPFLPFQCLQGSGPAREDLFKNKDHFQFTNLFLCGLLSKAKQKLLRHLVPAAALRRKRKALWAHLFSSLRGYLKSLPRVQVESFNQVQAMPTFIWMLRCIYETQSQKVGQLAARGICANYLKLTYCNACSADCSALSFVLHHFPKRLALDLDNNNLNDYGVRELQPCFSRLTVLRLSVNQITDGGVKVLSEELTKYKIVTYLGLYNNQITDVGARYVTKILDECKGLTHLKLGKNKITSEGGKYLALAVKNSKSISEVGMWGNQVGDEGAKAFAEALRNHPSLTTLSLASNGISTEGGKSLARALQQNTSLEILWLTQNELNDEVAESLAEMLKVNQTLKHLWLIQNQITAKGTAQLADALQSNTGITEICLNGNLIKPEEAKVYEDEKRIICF
Description: Agonist activity at human NOD-1 expressed in human HEK293 cells assessed as NF-kappaB induction by spectrophotometric analysis. In kind it is functional, cell-based. The gist of the method: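 HEK-Blue cells (HEK293 stably transfected with human Nod1 and an NF-κB/AP-1-inducible secreted alkaline phosphatase reporter) were kept in selection medium with zeocin and normocin. Cells at ~10^5 cells/mL were grown to confluency and then given graded compound concentrations. Supernatant sAP was read spectrophotometrically at 620 nm with an alkaline phosphatase-specific chromogen.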

For `CCCCCCCCCCCCN[C@H](CCC(=O)NC(CCCC(N)C(=O)O)C(=O)O)C(=O)O` (stereo partly specified), the negative-log EC50 (pEC50) is 10.64.
For `CCCCCCCCCCCC(=O)NC(CCCC(NC(=O)CC[C@@H](N)C(=O)O)C(=O)O)C(=O)O` (stereo partly specified), the negative logarithm of the EC50 (pEC50) was 9.26.
As to `CCCCCCCCCCCOC(=O)[C@@H](CCC(=O)NC(CCCC(N)C(=O)O)C(=O)O)NC(=N)N` (stereo partly specified), the pEC50 was 9.62.
In the case of `CCCCCCCCCCCC(=O)NCCCC(=O)NC(CCCC(N)C(=O)O)C(=O)O` (stereo unspecified), the pEC50 is 9.30.
For the compound `CCCCCCCCCCCC(=O)N[C@H](CCC(=O)NC(CCCC(N)C(=O)O)C(=O)O)C(=O)OCC` (stereo partly specified), the pEC50 is 10.16.
With `CCCCCCCCCCCC(=O)N[C@H](CCC(=O)NC(CCCC(NC(=N)N)C(=O)O)C(=O)O)C(=O)O` (stereo partly specified), the negative logarithm of the EC50 (pEC50) is 9.21.

Usually pEC50 stands for −log10 of the EC50, conventionally taken in molar units.
